The structures appear in SMILES notation. Where “and” joins values, the source holds several entries; their conditions need not be identical. Equal values may be shown once. Hit rate of the full screen: of about 220,000 compounds, about 990 (0.45%) were called active.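 The calls were made as follows: active = inhibition over about 50% at 20 µM in the single-dose screen (limit read from the data); inactive = the rest.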 Many of the other results were omitted from the sample, so actives are more common in it than they were. Some structures have more than one record in an assay (separate samples or runs), and their calls can disagree.

The term inhibition denotes the relative decrease from the control value, in per cent.

Chain of Runt-related transcription factor 1 (Homo sapiens) + Core-binding factor subunit beta (Homo sapiens) (Q01196 whole entry, looked up, the tested form may be a part): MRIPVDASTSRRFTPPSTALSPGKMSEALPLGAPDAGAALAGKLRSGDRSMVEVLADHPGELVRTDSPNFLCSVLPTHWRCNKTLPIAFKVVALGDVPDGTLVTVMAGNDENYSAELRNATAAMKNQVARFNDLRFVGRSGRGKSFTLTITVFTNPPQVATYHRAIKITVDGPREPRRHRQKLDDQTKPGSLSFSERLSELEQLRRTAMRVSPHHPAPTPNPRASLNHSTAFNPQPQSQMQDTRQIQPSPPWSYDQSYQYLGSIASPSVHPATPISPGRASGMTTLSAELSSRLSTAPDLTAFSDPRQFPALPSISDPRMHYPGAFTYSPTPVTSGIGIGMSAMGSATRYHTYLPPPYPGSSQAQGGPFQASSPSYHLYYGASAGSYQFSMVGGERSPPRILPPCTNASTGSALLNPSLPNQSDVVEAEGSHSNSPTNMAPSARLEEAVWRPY
Chain of Runt-related transcription factor 1 (Homo sapiens) + Core-binding factor subunit beta (Homo sapiens) (Q13951 whole entry, looked up, the tested form may be a part): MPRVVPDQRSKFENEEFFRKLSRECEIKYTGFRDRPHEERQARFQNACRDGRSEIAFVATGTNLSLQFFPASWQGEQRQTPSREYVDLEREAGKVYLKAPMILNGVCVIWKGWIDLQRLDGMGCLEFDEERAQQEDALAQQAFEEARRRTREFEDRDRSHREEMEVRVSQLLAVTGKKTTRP

This test concerns the target Runt-related transcription factor 1 (Homo sapiens) + Core-binding factor subunit beta (Homo sapiens) (UniProt Q01196+Q13951). Briefly: inhibitors of RUNX1 Runt–CBFb binding, primary screen, biochemical, FRET, Cerulean-Runt, Venus-CBFb, uHTS (AID 1496).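 Also: 0% = DMSO wells and 100% = excess unlabeled CBFb competitor control.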 Conditions: Cerulean-Runt/Venus-CBFb FRET ratio 530/480, 1 h; at 20 µM; stronger effect = higher value. The procedure, abridged:
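Measured by: fluorescence energy transfer, 422 nm excitation, 530/480 nm emission; Assay system: Cerulean-Runt domain; Medium: Tris pH 7.5 buffer with BSA; Measure: loss of energy transfer signal; Controls: 5 µM unlabeled CBFb as full-inhibition high control; Incubation: protein complex preformed 1 h, compound exposure 1 h, room temperature, dark.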
Turning to `Nc1nc(NCC2CCCO2)nc(Nc2ccccc2F)c1[N+](=O)[O-]` (stereo not drawn), the inhibition is -3.8% (inactive). The figure for `COc1cccc(C(=O)c2cc3ccc(O)cc3oc2=O)c1` is 126% (active); for `O=S(=O)(Nc1ccc(OC(F)(F)F)cc1)c1cccc2nonc12` it is -2.4% (inactive). The result for `CCOC(=O)C1CCN(C(=O)Cn2cc(C#N)c3ccccc32)CC1` reads 0.6% (inactive); that for `CSc1nc(-c2ccco2)nn1C(=O)c1ccccc1Cl`, -3.7% (inactive).

For `OCCN1CCN(C(=S)c2ccc(-c3ccccc3)cc2)CC1`, the inhibition was 53.6% (active). The result for `COc1ccc(Nc2cc(=O)n(-c3ccccc3)c3c2c(=O)n(C)c(=O)n3C)cc1` reads -0.7% (inactive). The result for `CCOC(=O)c1ccc(N=C2SC(C(=O)NC)CC(=O)N2CCc2ccccc2)cc1` (stereo not drawn) reads -3% (inactive); that for `COCc1[nH]nc2c1C(C1C=CCCC1)C(C#N)=C(N)O2` (stereo not drawn), -0.2% (inactive). The result for `CCC1=C(C(=O)OC)C(c2cc(OC)ccc2OC)C(C#N)=C(N)O1` (stereo not drawn) reads 2% (inactive). As for `Cc1cccn2c(=O)c3cc(C(=O)N4COCC4(C)C)n(C)c3nc12`, the inhibition is -1.7% (inactive). For the molecule `Cc1noc(C)c1COC(=O)COc1ccc(-c2ccccc2)cc1`, the inhibition is -2.6% (inactive). The result for `O=C(Nc1nnc(CCN2CCCCC2)s1)c1cccc(Cl)c1` reads 2.2% (inactive); that for `COc1ccc(OC(C)C(=O)NCCc2nc3ccccc3[nH]2)cc1` (stereo not drawn), -0.9% (inactive). The figure for `C/C(=N/OC(=O)c1c(-c2c(F)cccc2Cl)noc1C)c1cnccn1` is -0.3% (inactive); for `O=C1[C@@H]2C(c3cccnc3)=NO[C@@H]2C(=O)N1c1ccc(Cl)cc1Cl` it is 9% (inactive); for `Cc1c(CCC(=O)O)c(=O)oc2cc3occ(-c4ccccc4)c3cc12` it is -3.4% (inactive). In the case of `CC(C)c1c(O)nc(SCCOc2ccc(Cl)cc2)[nH]c1=O`, the inhibition is 0.6% (inactive). The figure for `COC(=O)c1ccc(C(=O)OC)c(NC(=S)N2CCN(c3cc(Cl)ccc3C)CC2)c1` is 9.1% (inactive).

As for `COCCCn1c2nc3ccccc3nc2c2c(=O)n(Cc3ccc(Cl)cc3)c(C)nc21`, the inhibition was 0.1% (inactive). The result for `CCCCN1C(=O)/C(=C/C=C2/C=Cc3ccccc3N2CC)SC1=S` reads 27.9% (inactive). The figure for `COC(=O)c1ccc(COc2cc([N+](=O)[O-])cc3cccnc23)cc1` is -0.8% (inactive).

As for `Cc1cccc(N2C(=O)C3C(c4ccccc4)OC4(C(=O)c5ccccc5C4=O)C3C2=O)c1` (stereo not drawn), the inhibition is 115% (active).

`COc1ccc(CCNC(=O)CCn2c(=O)c3ccccc3n(CC(=O)NCC3CCCO3)c2=O)cc1OC` (stereo not drawn): the inhibition is -1.8% (inactive). The result for `Cc1ccc(NS(=O)(=O)c2ccc(N/N=C/c3ccccc3OCC(=O)O)c([N+](=O)[O-])c2)c(C)c1` reads -12.7% (inactive). The figure for `COC(=O)Cn1c2ccc(C)cc2c2nc(C)sc21` is 50.7% (active). The result for `COc1ccc(S(=O)(=O)Nc2ccc3oc(C)c(C(C)=O)c3c2)cc1` reads 0.3% (inactive); that for `CCCc1cc(=O)oc2c(C)c(O)c(CN3CCCCC3)cc12`, 84.1% (active); that for `CCOC(=O)Cc1csc(SCc2cc(=O)oc3cc(O)ccc23)n1`, 77.8% (active). As for `Cc1ccsc1/C=N/NC(=O)Cc1cc(=O)[nH][nH]1`, the inhibition is -1.1% (inactive).

In the case of `CC[C@@H](C)[C@@H](C(=O)N1CCN(C(=O)OC(C)(C)C)CC1)n1cc(CCC(=O)O)nn1`, the inhibition was 2.1% (inactive). The result for `CCN1C(=O)/C(=C2/Sc3ccccc3N2CCCS(=O)(=O)O)SC1=S` reads 44.8% (inactive) and 56.4% (active). Turning to `CCN(CC)C(=O)Oc1ccc(Br)cc1C(=O)Nc1ccc(F)c(Cl)c1`, the inhibition is 0.6% (inactive). The figure for `COc1ccc(CCNC(=O)Cn2c(=O)n(CC3CCCO3)c(=O)c3ccccc32)cc1OC` (stereo not drawn) is -0.8% (inactive); for `NC(=O)c1c(Nc2nc3c(F)cccc3s2)sc2c1CCCC2` it is 117% (active); for `CCn1cnc2scc(-c3ccc(C)c(C)c3)c2c1=O` it is 0.4% (inactive). The figure for `C=CCNC(=S)NNC(=O)c1cc(Cl)ccc1OC` is 0.2% (inactive); for `CCn1c(NC(=O)c2ccccc2)c(-c2cccs2)c(=O)c2ccccc21` it is -4.7% (inactive).

Regarding `NNC(=O)c1cccc(COCC(F)(F)C(F)F)c1`, the inhibition is -0.3% (inactive). The result for `Cc1ccc(-c2cn3cc([N+](=O)[O-])ccc3n2)cc1` reads 67.1% (active); that for `COc1ccc(C(=O)C2CCCN(C(=O)c3cnsn3)C2)c(C)c1` (stereo not drawn), -0.7% (inactive).

As for `O=C(C[n+]1cc(-c2ccc(Cl)c(Cl)c2)n2c1CCC2)c1cccs1`, the inhibition is 1.5% (inactive). On to `O=C(NNS(=O)(=O)c1ccccc1)c1cnn(-c2ccc(Cl)cc2)c1C(F)(F)F`, for which the inhibition was 1.6% (inactive). As to `CC(C)Cn1c(CCC(=O)O)ccc1-c1cccs1`, the inhibition is 65.6% (active). The result for `O=C(NNc1cc(Cl)cc(Cl)c1)c1c(F)cccc1Cl` reads 0.6% (inactive). The result for `O=C(Oc1ccccc1)Oc1ccc2c(c1)oc(=O)c1ccccc12` reads -1% (inactive); that for `N#Cc1c(N)n(CCOC(=O)c2ccc(Cl)cc2)c2nc3ccccc3nc12`, 59% (active). The result for `CNC(=S)NNC(=O)c1ccc(N(C)C)cc1` reads 1.6% (inactive).

In the case of `Cc1cc(C(=O)N2CCC(C(=O)O)CC2)c(C(F)(F)F)o1`, the inhibition is 0% (inactive).

As for `CCOC(=O)c1c(NC(=O)NC(C)(C)C)sc2c1CCN(C)C2`, the inhibition is 4.1% (inactive). The figure for `O=[N+]([O-])c1ccc2c(c1)C(O)n1nc(-c3ccccc3)nc1S2` (stereo not drawn) is -0.7% (inactive); for `CCN1/C(=C/C(=S)Nc2ccccc2)Sc2ccccc21` it is 59.1% (active); for `CCOC(=O)N1CCN(C(=O)c2cc3c(ccc4ccccc43)oc2=O)CC1` it is 2.5% (inactive). For `S=C(NNC(=S)NC1CC2CCC1C2)NC1CC2C=CC1C2` (stereo not drawn), the inhibition was 11.8% (inactive). The figure for `CCc1cccc2c(C=C(C#N)C#N)cn(CC(=O)N3CCCCC3)c12` is 91.4% (active). In the case of `CC1=NNC(=O)C1CCC(=O)N/N=C(\C)c1ccc(Cl)cc1` (stereo not drawn), the inhibition was -1.6% (inactive). The figure for `COC(=O)Cc1c(C)c2ccc(OCC(=O)NCc3ccc4c(c3)OCO4)cc2oc1=O` is -2.3% (inactive); for `CC(C)(C)OC(=O)c1c(N)n(CCCN2CCCC2=O)c2nc3ccccc3nc12` it is 68.7% (active).

`N#CC1=C(N)Oc2c(sc3ccccc23)C1c1ccco1` (stereo not drawn): the inhibition was 15.7% (inactive).

As for `Fc1cc(F)c2nc(Nc3nc4c(F)cccc4s3)sc2c1`, the inhibition is 0.3% (inactive). The figure for `O=C(Cc1cccc2ccccc12)NNC(=O)Nc1ccc(Cl)cc1` is 1.3% (inactive); for `O=C(Nc1ccc(Cl)cc1)Nc1ccc(C(=O)N2CCOCC2)cc1` it is -0.4% (inactive); for `O=C(CN1CCN(S(=O)(=O)/C=C/c2ccccc2)CC1)Nc1ccc(N2CCOCC2)cc1` it is 0.6% (inactive). As for `Cn1nc(C(F)(F)F)c(-c2ccc(F)cc2)c1NC(=O)CSCC(=O)O`, the inhibition was 3.4% (inactive). The result for `CCc1nc2sc3c(Cl)ncnc3c2c2c1CCCC2` reads -0.7% (inactive); that for `Cc1ccc2nc(NCCCNC(=O)c3cnccn3)c(C#N)cc2c1`, 21.2% (inactive).

For the molecule `CCOc1ccc2sc(NS(=O)(=O)c3ccc(N)cc3)nc2c1`, the inhibition is 0.7% (inactive). `Cc1cc(C)c(C#N)c(SCc2[nH]nc3c2C(c2ccccc2)C(C#N)=C(N)O3)n1` (stereo not drawn): the inhibition is -1.5% (inactive). The result for `CCOC(=O)c1sc(=S)n(-c2cccc(OC)c2)c1N` reads 34% (inactive); that for `O=C(NC(c1ccccc1)c1ccccc1)N1CCN(CCO)CC1`, -1.2% (inactive).

`CC(=O)Oc1ccc2c(C)c(CC(C)O)c(=O)oc2c1` (stereo not drawn): the inhibition was 52.3% (active).

On to `CCN(CC)S(=O)(=O)c1ccc(N2CCOCC2)c(C(=O)O)c1`, for which the inhibition is 1% (inactive).

With `COc1ccc2oc(=O)c(C(=O)N3CCCC3)cc2c1`, the inhibition is 2% (inactive). The figure for `Clc1ccc(C[n+]2cc(-c3ccc(Cl)cc3)n3c2CCC3)cc1` is 0.1% (inactive); for `COc1ccc(Br)c2c1C(=O)CC2` it is -4% (inactive). The result for `COc1cccc2c(=O)n(CC(=O)N3CCCCCC3)ccc12` reads 0.5% (inactive); that for `Cc1ccc(-n2cc3ccc([N+](=O)[O-])cc3n2)cc1`, -12.8% (inactive). For the molecule `Cn1nnc(NC(=S)NC(=O)c2ccccc2)n1`, the inhibition is 10.1% (inactive). The figure for `CNC(=O)c1cc2c(ccc3ccccc32)oc1=N` is 108% (active); for `COC(=O)Cn1c(=NC(=O)c2cc(OC)c(OC)c(OC)c2)sc2cc(OC)ccc21` it is -1.4% (inactive).

For the molecule `O=c1[nH]c2ccccc2n2c(-c3ccccc3)nnc12`, the inhibition is 53% (active). The figure for `CCC(=O)/C=C1\Sc2ccccc2N1CC` is 1.3% (inactive).

For `COc1cccc(CC(=O)Nc2ccc(-c3csc(C)n3)cc2)c1`, the inhibition is -1.8% (inactive).

For the molecule `O=C(Nc1cccc2ncccc12)C(Cl)(Cl)Cl`, the inhibition is -0.7% (inactive). The figure for `CCN1CCN(c2nc(Nc3cccc(F)c3)nc(N)c2[N+](=O)[O-])CC1` is -0.1% (inactive); for `CC(C)=C(NC(=O)c1ccco1)C(=O)NCCc1nc2ccccc2[nH]1` it is 1.2% (inactive). The figure for `O=C(NCc1ccco1)C1CCCN(S(=O)(=O)c2cnc[nH]2)C1` (stereo not drawn) is 1.5% (inactive); for `Cc1nc(C(=O)Nc2ccc(Cl)cc2)sc1C1(C)CC(c2ccccc2)=NO1` (stereo not drawn) it is 1.9% (inactive). Turning to `O=C1c2ccccc2C(Nc2ccc3c(c2)OCCO3)N1Cc1ccco1` (stereo not drawn), the inhibition is 70% (active).

Consider `CCC(=O)Nc1c(S(=O)(=O)c2ccccc2)c2nc3ccccc3nc2n1Cc1ccccc1`, for which the inhibition is 78.8% (active). The figure for `CS(=O)(=O)N(CC(O)Cn1c2ccccc2c2ccccc21)c1cccc2ccccc12` (stereo not drawn) is -3.3% (inactive). The figure for `CCN(CC)CCn1c(N)c(S(=O)(=O)c2ccccc2)c2nc3ccccc3nc21` is 5.9% (inactive); for `COc1ccc(N2CCN(C(=O)CSc3nc4cc(OC)c(OC)cc4cc3C#N)CC2)cc1` it is 12.5% (inactive). Consider `NNC(=O)c1oc2nc(-c3ccccc3)cc(-c3ccco3)c2c1N`, for which the inhibition was -57.1% (inactive).

Take `O=c1cc(CN2CCN(S(=O)(=O)/C=C/c3ccccc3)CC2)c2ccc(O)cc2o1`: the inhibition was 74.1% (active). The result for `CCn1c(SCC(=O)N/N=C/c2ccncc2)nc2ccccc21` reads -0.7% (inactive); that for `S=C(c1ccc(-c2ccccc2)o1)N1CCCCC1`, 21% (inactive). The result for `CCOC(=O)C1=C(N)N2C(=O)C(C)SC2=C(C(=O)OCC)C1c1cc(OC)c(OC)c(OC)c1` (stereo not drawn) reads -5% (inactive).

These data come from PubChem BioAssay AID1496 (Sanford-Burnham Center for Chemical Genomics, 2009).
